Calls of active or inactive are those of the source. No cut-off for these calls is given here.
What was measured:
[1] = target: T1, Muscarinic acetylcholine receptor M2 (Homo sapiens, UniProt P08172); assay: Displacement of [3H]-NMS from human muscarinic M2 receptor stably expressed in CHO-K9 cells by radioligand competitive binding assay; format: cell-based
T1 sequence (P08172 whole entry): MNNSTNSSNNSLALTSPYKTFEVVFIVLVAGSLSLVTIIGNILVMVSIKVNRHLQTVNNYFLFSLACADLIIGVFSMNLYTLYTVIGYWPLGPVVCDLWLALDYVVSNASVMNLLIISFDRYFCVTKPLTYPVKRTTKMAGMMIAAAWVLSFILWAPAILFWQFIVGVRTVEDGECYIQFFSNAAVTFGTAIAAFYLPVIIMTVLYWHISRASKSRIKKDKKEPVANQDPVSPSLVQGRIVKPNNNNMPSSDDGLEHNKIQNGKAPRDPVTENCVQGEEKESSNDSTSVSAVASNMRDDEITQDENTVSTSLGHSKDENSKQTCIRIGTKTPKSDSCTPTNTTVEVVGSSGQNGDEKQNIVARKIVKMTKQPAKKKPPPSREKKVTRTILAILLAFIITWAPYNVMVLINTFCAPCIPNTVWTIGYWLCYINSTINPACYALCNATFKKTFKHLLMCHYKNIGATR
Method in brief: (§1)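 Equilibrium competition binding at live CHO-hMxR cells with [3H]NMS at M1 0.2, M2 0.2, M3 0.2, M4 0.1, M5 0.3 nM. […] Four-parameter logistic fit converted to pKi; at least three experiments in triplicate (some two).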

[2] = target: T2, Muscarinic acetylcholine receptor M2 (Homo sapiens) (UniProt P08172); assay: Agonist activity at human muscarinic M2 receptor expressed in HEK293 cells co-expressing HA-Galphaq/i5 assessed as induction of Galphaq/i5-mediated IP1 accumulation by HTRF assay; format: functional, cell-based
T2 sequence (whole entry): T1 sequence (P08172 whole entry)
Method in brief: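 HEK-293 cells transiently co-transfected with hM2R and hybrid Gαqi5-HA, run in agonist mode at 37 °C; IP1 accumulation measured. Carbachol control from 14 independent experiments in duplicate; test ligands from three or four independent experiments in duplicate.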

[3] = target: T1, Muscarinic acetylcholine receptor M2; assay: Antagonist activity at human muscarinic M2 receptor expressed in HEK293 cells co-expressing HA-Galphaq/i5 assessed as inhibition of carbachol-induced IP1 accumulation at 37 degree C pre-incubated for 30 mins followed by carbachol addition and measured after 60 mins by HTRF assay; format: functional, cell-based
[4] = target: T1, Muscarinic acetylcholine receptor M2; assay: Binding affinity to human muscarinic M2 receptor expressed in CHO-K9 cells incubated in dark measured after 60 mins by Hoechst H33342 dye based confocal plate reader assay; format: cell-based
Method in brief: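 Live CHO-hMxR cells (M1 or M2) incubated with fluorescent ligand at 22 °C in the dark for 1 h, washed, then imaged at once by high-content confocal plate reader.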

[5] = target: T1, Muscarinic acetylcholine receptor M2; assay: Antagonist activity at human muscarinic M2 receptor expressed in HEK293 cells co-expressing HA-Galphaq/i5 assessed as inhibition of carbachol-induced IP1 accumulation at 22 degree C pre-incubated for 180 mins followed by carbachol addition and further incubated at 37 degree C for 90 mins by HTRF assay; format: functional, cell-based
Method in brief: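 HEK-hM2-Gαqi5-HA cells (transient transfection) preincubated with antagonist at 22 °C for 180 min, then carbachol 0.3 μM (≈EC80) added and incubation continued at 37 °C for 90 min. Readout is inhibition of IP1 accumulation as pIC50, mean ± SEM of n independent experiments, each in duplicate.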

[6] = target: T2, Muscarinic acetylcholine receptor M2 (Homo sapiens); assay: Binding affinity to human muscarinic M2 receptor expressed in […] cells assessed as unspecific binding at Kd incubated in dark at 22 degree C for 2 hrs in presence of atropine by FACSCalibur flow cytometric saturation binding study relative to control; format: cell-based
[7] = target: T1, Muscarinic acetylcholine receptor M2; assay: Binding affinity to human muscarinic M2 receptor expressed in […] cells incubated in dark at 22 degree C for 2 hrs by FACSCalibur flow cytometric saturation binding study; format: cell-based
[8] = target: T3, Muscarinic acetylcholine receptor M5 (Homo sapiens, UniProt P08912); assay: Displacement of [3H]-NMS from human muscarinic M5 receptor stably expressed in CHO-K9 cells by radioligand competitive binding assay; format: cell-based; method in brief: as §1
T3 sequence (P08912 whole entry): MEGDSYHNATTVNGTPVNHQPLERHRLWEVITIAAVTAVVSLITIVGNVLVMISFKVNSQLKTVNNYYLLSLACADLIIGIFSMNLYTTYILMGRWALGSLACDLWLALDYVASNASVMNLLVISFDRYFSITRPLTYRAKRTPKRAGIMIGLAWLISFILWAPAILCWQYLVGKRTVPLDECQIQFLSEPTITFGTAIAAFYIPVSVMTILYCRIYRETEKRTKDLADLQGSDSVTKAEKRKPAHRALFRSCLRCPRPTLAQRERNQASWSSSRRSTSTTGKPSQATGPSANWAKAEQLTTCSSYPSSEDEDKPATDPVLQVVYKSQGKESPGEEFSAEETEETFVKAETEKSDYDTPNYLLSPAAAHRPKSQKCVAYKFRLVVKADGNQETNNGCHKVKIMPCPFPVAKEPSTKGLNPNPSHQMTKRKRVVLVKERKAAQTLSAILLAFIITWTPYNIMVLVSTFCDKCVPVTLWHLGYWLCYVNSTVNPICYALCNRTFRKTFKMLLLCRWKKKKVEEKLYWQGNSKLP

[9] = target: T4, Muscarinic acetylcholine receptor M1 (Homo sapiens, UniProt P11229); assay: Displacement of [3H]-NMS from human muscarinic M1 receptor stably expressed in CHO-K9 cells by radioligand competitive binding assay; format: cell-based; method in brief: as §1
T4 sequence (P11229 whole entry): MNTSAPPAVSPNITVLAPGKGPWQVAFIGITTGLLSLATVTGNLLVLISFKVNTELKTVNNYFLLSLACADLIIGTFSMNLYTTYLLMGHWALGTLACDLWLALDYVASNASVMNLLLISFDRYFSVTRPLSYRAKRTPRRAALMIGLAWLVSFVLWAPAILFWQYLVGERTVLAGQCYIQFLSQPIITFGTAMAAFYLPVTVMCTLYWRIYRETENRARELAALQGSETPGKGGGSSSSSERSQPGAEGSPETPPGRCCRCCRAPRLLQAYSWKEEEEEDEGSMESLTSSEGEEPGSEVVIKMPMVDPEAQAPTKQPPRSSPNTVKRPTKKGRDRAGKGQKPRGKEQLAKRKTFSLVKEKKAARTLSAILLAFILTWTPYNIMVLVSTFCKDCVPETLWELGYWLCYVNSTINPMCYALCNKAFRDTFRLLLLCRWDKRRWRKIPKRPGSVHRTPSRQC

[10] = target: T5, Muscarinic acetylcholine receptor M4 (Homo sapiens, UniProt P08173); assay: Antagonist activity at human muscarinic M4 receptor expressed in HEK293 cells co-expressing HA-Galphaq/i5 assessed as inhibition of carbachol-induced IP1 accumulation at 22 degree C pre-incubated for 180 mins followed by carbachol addition and further incubated at 37 degree C for 90 mins by HTRF assay; format: functional, cell-based
T5 sequence (P08173 whole entry): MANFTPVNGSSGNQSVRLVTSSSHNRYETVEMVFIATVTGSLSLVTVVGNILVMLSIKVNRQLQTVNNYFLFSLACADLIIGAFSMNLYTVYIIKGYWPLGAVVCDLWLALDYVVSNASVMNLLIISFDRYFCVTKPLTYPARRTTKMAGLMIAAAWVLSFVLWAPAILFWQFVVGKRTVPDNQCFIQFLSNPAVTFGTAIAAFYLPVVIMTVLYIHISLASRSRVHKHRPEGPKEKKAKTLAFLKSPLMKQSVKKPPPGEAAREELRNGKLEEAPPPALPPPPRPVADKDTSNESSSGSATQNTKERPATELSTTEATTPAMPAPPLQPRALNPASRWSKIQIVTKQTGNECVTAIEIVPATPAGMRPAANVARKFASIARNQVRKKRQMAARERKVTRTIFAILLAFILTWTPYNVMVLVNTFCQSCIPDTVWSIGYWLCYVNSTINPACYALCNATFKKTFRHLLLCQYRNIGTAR

[11] = target: T5, Muscarinic acetylcholine receptor M4; assay: Displacement of [3H]-NMS from human muscarinic M4 receptor stably expressed in CHO-K9 cells by radioligand competitive binding assay; format: cell-based; method in brief: as §1
[12] = target: Muscarinic acetylcholine receptor M3 (Homo sapiens, UniProt P20309); assay: Displacement of [3H]-NMS from human muscarinic M3 receptor stably expressed in CHO-K9 cells by radioligand competitive binding assay; format: cell-based; method in brief: as §1
[13] = Chemical stability of compound in PBS buffer assessed as retention time at pH 7.4 and 22 degree C measured up to 48 hrs by RP-HPLC analysis; format: physicochemical; conditions: pH 7.4, 48 h
Method in brief: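 Fluorescent ligand stability checked in PBS pH 7.4 over 48 h by RP-HPLC on a C18 column with an aqueous TFA/acetonitrile gradient, oven at 25 °C, detection at 220 nm.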

Chain of Muscarinic acetylcholine receptor M3 (P20309 whole entry): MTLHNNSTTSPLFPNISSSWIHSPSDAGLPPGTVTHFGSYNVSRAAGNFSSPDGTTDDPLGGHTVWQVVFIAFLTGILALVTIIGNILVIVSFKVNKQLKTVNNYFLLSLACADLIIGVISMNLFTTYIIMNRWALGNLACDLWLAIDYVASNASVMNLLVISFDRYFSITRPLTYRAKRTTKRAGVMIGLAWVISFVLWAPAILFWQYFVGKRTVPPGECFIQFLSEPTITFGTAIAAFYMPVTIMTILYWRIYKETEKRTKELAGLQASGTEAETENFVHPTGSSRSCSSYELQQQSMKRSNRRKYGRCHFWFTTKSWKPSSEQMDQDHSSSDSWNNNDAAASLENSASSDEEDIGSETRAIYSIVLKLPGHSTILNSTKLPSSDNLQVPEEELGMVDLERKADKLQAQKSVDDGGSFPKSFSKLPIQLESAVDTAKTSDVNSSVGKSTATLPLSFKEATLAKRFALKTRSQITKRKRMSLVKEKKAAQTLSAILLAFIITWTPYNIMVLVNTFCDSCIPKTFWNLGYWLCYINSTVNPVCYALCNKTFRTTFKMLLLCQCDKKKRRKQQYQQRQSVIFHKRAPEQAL

Structure (SMILES)	Ki [1] [nM]	Ki [8] [nM]	Ki [9] [nM]	Ki [11] [nM]	Ki [12] [nM]	further results
CC1(C)C(/C=C/C=C/C=C2/N(CCCCCC(=O)NCc3cc(C(=O)NCCNC(=O)CCc4cn(CCCCC5CCN(CC(=O)N6c7ccccc7NC(=O)c7ccccc76)CC5)cn4)cc(C(=O)NCCNC(=O)CCc4cn(CCCCC5CCN(CC(=O)N6c7ccccc7NC(=O)c7ccccc76)CC5)cn4)c3)c3ccccc3C2(C)C)=[N+](CCCCS(=O)(=O)[O-])c2ccccc21	1.41					
CC1(C)C(/C=C/C=C/C=C2/N(CCCCCC(=O)NCCN3CCN(CCCCC4CCN(CC(=O)N5c6ccccc6NC(=O)c6ccccc65)CC4)CC3)c3ccccc3C2(C)C)=[N+](CCCCS(=O)(=O)[O-])c2ccccc21	1.35	141	10	3.98	67.6	Activity [2]: inactive; IC50 [3]: 49 nM; Kd ([4]; read-out: Kd): 10.8 nM; Kd ([4]; read-out: pKd (converted)): 8.71 nM; IC50 [5]: 60.3 nM; Activity [6]: 10%; Kd ([7]; read-out: Kd): 2 nM; Kd ([7]; read-out: pKd (converted)): 2.57 nM; IC50 [10]: 91.2 nM
C[N+]1=C(/C=C/C=C/C=C2/N(CCCCCC(=O)NCCN3CCN(CCCCC4CCN(CC(=O)N5c6ccccc6NC(=O)c6ccccc65)CC4)CC3)c3ccccc3C2(C)C)C(C)(C)c2ccccc21	4.47	69.2	15.1	18.6	85.1	
CC1(C)C(/C=C/C=C/C=C2/N(CCCCCC(=O)NCCNC(=O)CCc3cn(CCCCC4CCN(CC(=O)N5c6ccccc6NC(=O)c6ccccc65)CC4)cn3)c3ccccc3C2(C)C)=[N+](CCCCS(=O)(=O)[O-])c2ccccc21	0.933					
NCCNC(=O)CCc1cn(CCCCC2CCN(CC(=O)N3c4ccccc4NC(=O)c4ccccc43)CC2)cn1	0.589					
NCCCCC1CCN(CC(=O)N2c3ccccc3NC(=O)c3ccccc32)CC1	10.7					
CC1(C)C(/C=C/C=C/C=C2/N(CCCCCC(=O)NCCCCC3CCN(CC(=O)N4c5ccccc5NC(=O)c5ccccc54)CC3)c3ccccc3C2(C)C)=[N+](CCCCS(=O)(=O)[O-])c2ccccc21	141	871	347	200	871	
Cc1cc(/C=C/C=C/c2ccc(N(C)C)cc2)cc(C)[n+]1CCCCC1CCN(CC(=O)N2c3ccccc3NC(=O)c3ccccc32)CC1	17	200	30.9	16.2	85.1	
NCc1cc(C(=O)NCCNC(=O)CCc2cn(CCCCC3CCN(CC(=O)N4c5ccccc5NC(=O)c5ccccc54)CC3)cn2)cc(C(=O)NCCNC(=O)CCc2cn(CCCCC3CCN(CC(=O)N4c5ccccc5NC(=O)c5ccccc54)CC3)cn2)c1	0.269					
NCCN1CCN(CCCCC2CCN(CC(=O)N3c4ccccc4NC(=O)c4ccccc43)CC2)CC1	0.182	234	5.89	0.447	145	
CC1(C)C(/C=C/C=C/C=C2/N(CCCCCC(=O)NCc3cc(C(=O)NCCN4CCC(N5CCC(n6c(=O)[nH]c7ccccc76)CC5)CC4)cc(C(=O)NCCN4CCN(CCCCC5CCN(CC(=O)N6c7ccccc7NC(=O)c7ccccc76)CC5)CC4)c3)c3ccc(S(=O)(=O)[O-])cc3C2(C)C)=[N+](CCCCS(=O)(=O)O)c2ccccc21.O=C(O)C(F)(F)F.O=C(O)C(F)(F)F.O=C(O)C(F)(F)F.O=C(O)C(F)(F)F	0.257	30.9	2.29	2.57	21.9	Activity [6]: 10%; Kd ([7]; read-out: Kd): 0.65 nM; Retention_time [13]: 18 min
C[N+]1=C(/C=C/C=C/C=C2/N(CCCCCC(=O)NCCCCC3CCN(CC(=O)N4c5ccccc5NC(=O)c5ccccc54)CC3)c3ccccc3C2(C)C)C(C)(C)c2ccccc21	53.7	288	120	67.6	631	
Cc1cc(/C=C/C=C/c2ccc(N(C)C)cc2)cc(C)[n+]1CCN1CCN(CCCCC2CCN(CC(=O)N3c4ccccc4NC(=O)c4ccccc43)CC2)CC1	3.02	389	13.8	9.55	148	

From ChEMBL document CHEMBL4602702, “Red-Emitting Dibenzodiazepinone Derivatives as Fluorescent Dualsteric Probes for the Muscarinic Acetylcholine M2 Receptor” (J Med Chem, 2020)
